Results taken from ChEMBL document CHEMBL1671677, “Role of AbeS, a novel efflux pump of the SMR family of transporters, in resistance to antimicrobial agents in Acinetobacter baumannii” (2009).
In brackets after ≈: the same amount, converted by molar mass. Activity calls are given as the source filed them.

Assays:
[1] = system: Escherichia coli; assay: Antibacterial activity against Escherichia coli KAM32 harboring plasmid pUC18 by CLSI broth microdilution method; assay type: functional
[2] = system: Escherichia coli; assay: Antibacterial activity against Escherichia coli KAM32 harboring plasmid pUC18 by CLSI broth microdilution method in presence of 25 ug/ml efflux pump inhibitor CCCP; assay type: functional
[3] = system: Escherichia coli; assay: Antibacterial activity against Escherichia coli KAM32 harboring recombinant plasmid pVBS1 encoding Acinetobacter baumannii abeS gene by CLSI broth microdilution method; assay type: functional
[4] = system: Escherichia coli; assay: Antibacterial activity against Escherichia coli KAM32 harboring recombinant plasmid pVBS1 encoding Acinetobacter baumannii abeS gene by CLSI broth microdilution method in presence of 25 ug/ml efflux pump inhibitor CCCP; assay type: functional
[5] = system: Acinetobacter baumannii; assay: Antibacterial activity against Acinetobacter baumannii AC0037 by CLSI broth microdilution method; assay type: functional
[6] = system: Acinetobacter baumannii; assay: Antibacterial activity against abeS-deficient Acinetobacter baumannii AC0037 by CLSI broth microdilution method; assay type: functional
[7] = system: Acinetobacter baumannii; assay: Ratio of MIC for Acinetobacter baumannii AC0037 to MIC for abeS-deficient Acinetobacter baumannii AC0037; assay type: functional
Summary of the method: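 MICs were determined by broth dilution and interpreted per CLSI criteria for the parental A. baumannii AC0037 and its abeS null mutant. The mutant was made by electroporating a plasmid carrying abeS disrupted by a kanamycin-resistance cassette, for double homologous recombination, and selected on 50 μg/ml kanamycin plus 80 μg/ml ticarcillin. The ratio is the parental MIC over the mutant MIC.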

[8] = system: Acinetobacter baumannii; assay: Antibacterial activity against abeS sigma abeS-deficient Acinetobacter baumannii AC0037 by CLSI broth microdilution method; assay type: functional
[9] = system: Escherichia coli; assay: Ratio of MIC for Escherichia coli KAM32 harboring recombinant plasmid pVBS1 encoding Acinetobacter baumannii abeS gene to MIC for Escherichia coli KAM32 harboring plasmid pUC18
[10] = molecular target: T1, QacEdelta1 SMR family efflux pump (Acinetobacter baumannii) (UniProt Q2FD83); assay: Inhibition of Acinetobacter baumannii abeS expressed in Escherichia coli KAM32 assessed as decrease in increase in bromide accumulation
T1 sequence (whole entry): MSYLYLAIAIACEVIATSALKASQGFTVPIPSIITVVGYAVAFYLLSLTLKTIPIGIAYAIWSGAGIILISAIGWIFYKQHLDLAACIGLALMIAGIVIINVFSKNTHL
Summary of the method: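 EtBr accumulation in E. coli KAM32 (lacks AcrAB, YdhE) carrying pUC18 or pVBS1 (abeS). CCCP, a proton motive force uncoupler, added to 25 μg/ml final after 20 min with substrate. Cells lysed; supernatant fluorescence read at excitation 530 nm, emission 600 nm. Relative fluorescence taken as accumulated EtBr. Mean plus SD of three independent experiments.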

Row | Compound | MIC [1] [µg/mL] | MIC [2] [µg/mL] | MIC [3] [µg/mL] | MIC [4] [µg/mL] | MIC [5] [µg/mL] | MIC [6] [µg/mL] | Ratio [7] | MIC [8] [µg/mL] | Ratio [9] | inhibition [10] | Activity [6]
1 | NCC[C@H](O)C(=O)N[C@@H]1C[C@H](N)[C@@H](O[C@H]2O[C@H](CN)[C@@H](O)[C@H](O)[C@H]2O)[C@H](O)[C@H]1O[C@H]1O[C@H](CO)[C@@H](O)[C@H](N)[C@H]1O [AMIKACIN] | 1 (≈ 1.71 µM) | 0.15 | 2 | 0.15 | 256 (≈ 437 µM) | 256 (≈ 437 µM) | 1 | 256 (≈ 437 µM) | 2 |  | 
2 | N#CC(C#N)=NNc1cccc(Cl)c1 |  |  |  |  |  |  |  |  |  | Active | 
3 | [Cl-].c1ccc([P+](c2ccccc2)(c2ccccc2)c2ccccc2)cc1 [TETRAPHENYLPHOSPHONIUM CHLORIDE] | 8 | 0.25 | 16 | 0.25 | 1500 | 300 | 5 | > 500 | 2 |  | 
4 | C[C@@H](O)[C@H]1C(=O)N2C(C(=O)O)=C(S[C@@H]3CN[C@H](C(=O)N(C)C)C3)[C@H](C)[C@H]12 |  |  |  |  |  |  |  |  |  |  | inactive
5 | COC(=O)c1ccccc1-c1c2ccc(=N)cc-2oc2cc(N)ccc12.Cl [RHODAMINE123] | 8 |  | 32 |  | 128 | 64 | 2 | 128 | 4 |  | 
6 | COc1cc(Cc2cnc(N)nc2N)cc(OC)c1OC [TRIMETHOPRIM] | 0.125 (≈ 0.431 µM) |  | 0.2 |  | 64 (≈ 220 µM) | 64 (≈ 220 µM) | 1 | 64 (≈ 220 µM) | 2 |  | 
7 | CN(C)[C@@H]1C(O)=C(C(N)=O)C(=O)[C@@]2(O)C(O)=C3C(=O)c4c(O)cccc4[C@@](C)(O)[C@H]3C[C@@H]12 [TETRACYCLINE] | 0.5 (≈ 1.13 µM) |  | 1 |  | 64 (≈ 144 µM) | 64 (≈ 144 µM) | 1 | 64 (≈ 144 µM) | 2 |  | 
8 | CCBr [BROMOETHANE] | 2 (≈ 18.4 µM) |  | 8 |  | 1020 (≈ 9400 µM) | 128 (≈ 1170 µM) | 8 | > 512 | 4 |  | 
9 | CC[C@H]1OC(=O)[C@H](C)[C@@H](O[C@H]2C[C@@](C)(OC)[C@@H](O)[C@H](C)O2)[C@H](C)[C@@H](O[C@@H]2O[C@H](C)C[C@H](N(C)C)[C@H]2O)[C@](C)(O)C[C@@H](C)C(=O)[C@H](C)[C@@H](O)[C@]1(C)O [ERYTHROMYCIN] | 4 (≈ 5.45 µM) | < 0.05 | 24 | 0.25 | 64 (≈ 87.2 µM) | 8 (≈ 10.9 µM) | 8 | 32 (≈ 43.6 µM) | 6 |  | 
10 | N=C(N)c1ccc(-c2cc3ccc(C(=N)N)cc3[nH]2)cc1 [DAPI] | 0.5 (≈ 1.8 µM) |  | 2 |  | 2 (≈ 7.21 µM) | 0.5 (≈ 1.8 µM) | 4 | 2 (≈ 7.21 µM) | 4 |  | 
11 | CO[C@@H]1[C@@H](OC(N)=O)[C@@H](O)[C@H](Oc2ccc3c(O)c(NC(=O)c4ccc(O)c(CC=C(C)C)c4)c(=O)oc3c2C)OC1(C)C [NOVOBIOCIN] | 4 (≈ 6.53 µM) | < 0.5 | 20 | < 0.5 | 120 (≈ 196 µM) | 40 (≈ 65.3 µM) | 3 | 84 (≈ 137 µM) | 5 |  | 
12 | N=C(NCCCCCCNC(=N)NC(=N)Nc1ccc(Cl)cc1)NC(=N)Nc1ccc(Cl)cc1 [CHLORHEXIDINE] | 2 (≈ 3.96 µM) |  | 4 |  | 32 (≈ 63.3 µM) | 16 (≈ 31.7 µM) | 2 | 32 (≈ 63.3 µM) | 2 |  | 
13 | CCn1cc(C(=O)O)c(=O)c2cc(F)c(N3CCNCC3)cc21 [NORFLOXACIN] | 0.06 (≈ 0.188 µM) | 0.001 | 0.12 | 0.001 | 512 (≈ 1600 µM) | 256 (≈ 802 µM) | 2 | > 128 | 2 |  | 
14 | CN(C)c1ccc2cc3ccc(N(C)C)cc3nc2c1 [ACRIDINE ORANGE] | 16 (≈ 60.3 µM) |  | 80 |  | 200 (≈ 754 µM) | 50 (≈ 188 µM) | 4 | 125 (≈ 471 µM) | 5 |  | 
15 | C[C@@H](O)[C@H]1C(=O)N2C(C(=O)O)=C(SCCNC=N)C[C@H]12 |  |  |  |  |  |  |  |  |  |  | inactive
16 | CCn1cc(C(=O)O)c(=O)c2ccc(C)nc21 [NALIDIXIC ACID] | 1 (≈ 4.31 µM) |  | 1 |  | 256 (≈ 1100 µM) | 128 (≈ 551 µM) | 2 | 256 (≈ 1100 µM) | 1 |  | 
17 | CC(C)(O/N=C(\C(=O)N[C@@H]1C(=O)N2C(C(=O)[O-])=C(C[n+]3ccccc3)CS[C@H]12)c1csc(N)n1)C(=O)O |  |  |  |  |  |  |  |  |  |  | inactive
18 | O=C(N[C@H](CO)[C@H](O)c1ccc([N+](=O)[O-])cc1)C(Cl)Cl [CHLORAMPHENICOL] | 0.2 (≈ 0.619 µM) |  | 0.2 |  | 256 (≈ 792 µM) | 64 (≈ 198 µM) | 4 | 128 (≈ 396 µM) | 1 |  | 
19 | C[n+]1ccc(-c2cc[n+](C)cc2)cc1.[Cl-].[Cl-] [PARAQUAT DICHLORIDE] | 64 | < 2.5 | 128 | < 2.5 | 800 | 400 | 2 | 800 | 2 |  | 
20 | C[C@H](CCC(=O)O)[C@H]1CC[C@H]2[C@@H]3CC[C@@H]4C[C@H](O)CC[C@]4(C)[C@H]3C[C@H](O)[C@]12C [DEOXYCHOLIC ACID] | 125 (≈ 318 µM) | < 0.25 | 3120 | 5 | > 2050 | 128 (≈ 326 µM) | >16 | 512 (≈ 1300 µM) | 25 |  | 
21 | CO[C@H]1/C=C/O[C@@]2(C)Oc3c(C)c(O)c4c(O)c(c(/C=N/N5CCN(C)CC5)c(O)c4c3C2=O)NC(=O)/C(C)=C\C=C\[C@H](C)[C@H](O)[C@@H](C)[C@@H](O)[C@@H](C)[C@H](OC(C)=O)[C@@H]1C [RIFAMPIN] |  |  |  |  | 2 (≈ 2.43 µM) | 2 (≈ 2.43 µM) |  | 2 (≈ 2.43 µM) |  |  | 
22 | CCCCCCCCCCCCOS(=O)(=O)[O-].[Na+] [SODIUM LAURYL SULFATE] | 50 | < 5 | 800 | < 5 | > 256 | 16 | >16 | 128 | 16 |  | 
